Measurements as given in ChEMBL document CHEMBL4765234 (J Med Chem, 2016).
In brackets after ≈: the same amount, converted by molar mass. Activity calls are given as the source filed them. No cut-off for these calls is given here.

Tests used:
[1] = molecular target: T1, Peroxisome proliferator-activated receptor alpha (Homo sapiens, UniProt Q07869); experiment: Agonist activity at human Gal4-fused PPARalpha LBD expressed in African green monkey CV1 cells cotransfected with pRL-SV40 plasmid measured after 24 hrs by luciferase reporter gene assay; type: cell-based, CV-1
T1 sequence (Q07869 whole entry): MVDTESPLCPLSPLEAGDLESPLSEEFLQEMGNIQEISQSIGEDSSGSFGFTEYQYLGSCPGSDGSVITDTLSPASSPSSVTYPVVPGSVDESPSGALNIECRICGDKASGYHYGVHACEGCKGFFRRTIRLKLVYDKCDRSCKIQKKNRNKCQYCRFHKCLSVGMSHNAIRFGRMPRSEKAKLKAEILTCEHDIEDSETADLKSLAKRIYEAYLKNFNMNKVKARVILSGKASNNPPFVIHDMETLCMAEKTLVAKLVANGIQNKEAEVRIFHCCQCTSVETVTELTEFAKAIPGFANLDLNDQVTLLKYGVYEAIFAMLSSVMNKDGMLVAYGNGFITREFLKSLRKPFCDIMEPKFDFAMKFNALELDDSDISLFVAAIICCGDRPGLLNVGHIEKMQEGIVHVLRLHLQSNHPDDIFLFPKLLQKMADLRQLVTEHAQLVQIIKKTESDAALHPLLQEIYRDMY
Method in brief: (§1)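 CV1 African green monkey kidney cells were cotransfected, in DMEM with 5% charcoal-stripped FBS, with two plasmids: an SV40-driven Gal4 DBD–PPARα or PPARδ LBD hybrid, and a 5×Gal4-element firefly luciferase reporter. Cells were replated at 15000/well for 4 h, then exposed to 0.17 nM–10 μM in half-log steps for 24 h. Luciferase was read, normalized to maximum from 10 μM reference agonist, and fit by a 4-parameter model.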

[2] = molecular target: Voltage-gated inwardly rectifying potassium channel KCNH2 (Homo sapiens, UniProt Q12809); experiment: Inhibition of human ERG
RXR alpha/PPAR gamma = molecular target: T2, RXR alpha/PPAR gamma (Homo sapiens, UniProt P19793+P37231); experiment: Agonist activity at human CMV-fused […]/RXRalpha (unknown origin) expressed in African green monkey CV1 cells transfected with luciferase plasmid measured after 24 hrs by luciferase reporter gene assay; type: cell-based, CV-1
T2 sequence (P37231 whole entry): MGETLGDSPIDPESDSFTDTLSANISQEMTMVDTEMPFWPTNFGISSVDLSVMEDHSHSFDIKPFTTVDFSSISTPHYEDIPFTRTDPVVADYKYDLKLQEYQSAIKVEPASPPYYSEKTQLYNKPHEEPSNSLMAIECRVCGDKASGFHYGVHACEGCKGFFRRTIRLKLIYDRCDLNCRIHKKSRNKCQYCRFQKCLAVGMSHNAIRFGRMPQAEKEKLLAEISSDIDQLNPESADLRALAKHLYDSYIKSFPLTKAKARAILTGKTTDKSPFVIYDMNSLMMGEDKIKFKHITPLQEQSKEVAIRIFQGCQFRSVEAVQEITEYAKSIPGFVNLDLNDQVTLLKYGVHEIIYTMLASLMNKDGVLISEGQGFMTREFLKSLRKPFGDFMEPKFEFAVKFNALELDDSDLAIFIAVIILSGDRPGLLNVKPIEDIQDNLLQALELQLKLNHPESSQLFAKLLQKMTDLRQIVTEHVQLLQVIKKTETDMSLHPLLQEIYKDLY
T2 sequence (P19793 whole entry): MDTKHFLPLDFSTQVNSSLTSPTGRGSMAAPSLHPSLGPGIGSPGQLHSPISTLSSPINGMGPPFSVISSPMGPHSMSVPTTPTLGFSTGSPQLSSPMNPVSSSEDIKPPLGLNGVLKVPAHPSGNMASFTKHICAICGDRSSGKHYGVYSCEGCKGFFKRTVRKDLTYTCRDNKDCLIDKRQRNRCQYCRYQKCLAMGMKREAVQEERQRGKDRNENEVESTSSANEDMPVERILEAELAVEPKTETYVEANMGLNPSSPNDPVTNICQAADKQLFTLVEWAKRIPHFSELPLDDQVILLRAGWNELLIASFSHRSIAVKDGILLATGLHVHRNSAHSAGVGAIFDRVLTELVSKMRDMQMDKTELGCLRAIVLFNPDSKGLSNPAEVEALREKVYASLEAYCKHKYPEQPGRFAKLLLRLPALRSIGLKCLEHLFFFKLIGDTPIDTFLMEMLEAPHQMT
Method in brief: (§2)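 CV1 cells were transfected, in DMEM with 5% charcoal-stripped FBS, with CMV-driven full PPARγ and RXRα plus a 2×PPRE TK-promoter luciferase reporter. After overnight growth, cells were replated at 15000/well for 4 h, then treated with 0.17 nM–10 μM in half-log dilutions for 24 h. Lysate luminescence was expressed as % of the maximum from 10 μM reference PPARγ agonist and fit to a 4-parameter logistic.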

Rattus norvegicus [3] = experiment: Hypoglycemic activity in Zucker fatty diabetes mellitus rat model assessed as reduction in blood glucose level administered orally for 21 days and measured at 10 to 60 mins post glucose challenge on day 1 by OGTT; type: functional, organism-based; conditions: dose 0.03-1 mg/kg, time 21.0 day
[4] = Solubility of the compound in FaSSIF; type: physicochemical
[5] = Drug metabolism in mouse hepatocytes assessed as glucuronidation by LC-MS/MS analysis; type: ADME, cell-based, Hepatocyte
Mus musculus = experiment: Agonist activity at GPR40 in Balb/c mouse assessed as increase in GLP-1 levels in blood at 30 mg/kg, po measured at 15 to 180 mins by ELISA; type: functional, organism-based; conditions: filed as agonist, time lower […], time upper 180.0 min
Rattus norvegicus [6] = experiment: Hypoglycemic activity in Zucker fatty diabetes mellitus rat model assessed as reduction in blood glucose level administered orally for 21 days and measured at 10 to 60 mins post glucose challenge on day 21 by OGTT; type: functional, organism-based; conditions: dose 0.03-1 mg/kg, time 21.0 day
[7] = Clearance in mouse hepatocytes by LC-MS/MS analysis; type: ADME, cell-based, Hepatocyte
Rattus norvegicus [8] = experiment: Hypoglycemic activity in Zucker fatty diabetes mellitus rat model assessed as increase in insulin levels in plasma at 0.03 to 1 mg/kg, po administered for 21 days and measured at 10 to 60 mins post glucose challenge on day 21 by OGTT; type: functional, organism-based; conditions: dose 0.03-1 mg/kg, time 21.0 day
[9] = Drug metabolism in dog hepatocytes assessed as glucuronidation by LC-MS/MS analysis; type: ADME, cell-based, Canis lupus familiaris, Hepatocyte
[10] = molecular target: T3, Peroxisome proliferator-activated receptor alpha (Homo sapiens) (UniProt Q07869); experiment: Agonist activity at human Gal4-fused PPARalpha LBD expressed in African green monkey CV1 cells cotransfected with pRL-SV40 plasmid assessed as maximum efficacy measured after 24 hrs by luciferase reporter gene assay relative to control; type: cell-based; conditions: CV-1; method in brief: as §1
T3 sequence (whole entry): T1 sequence (Q07869 whole entry)

[11] = molecular target: RXR alpha/PPAR gamma (Homo sapiens) (UniProt P37231+P19793); experiment: Agonist activity at human CMV-fused PPARgamma […]/RXRalpha (unknown origin) expressed in African green monkey CV1 cells transfected with luciferase plasmid assessed as maximum efficacy measured after 24 hrs by luciferase reporter gene assay relative to control; type: cell-based; conditions: CV-1; method in brief: as §2
[12] = Clearance in mouse liver microsomes by LC-MS/MS analysis; type: ADME, Microsome
[13] = Lipophilicity, logP of compound; type: physicochemical; conditions: octanol/water
Rattus norvegicus [14] = experiment: Hypoglycemic activity in Zucker fatty diabetes mellitus rat model assessed as increase in insulin levels in plasma at 0.03 to 1 mg/kg, po administered for 21 days and measured at 10 to 60 mins post glucose challenge on day 1 by OGTT; type: functional, organism-based; conditions: dose 0.03-1 mg/kg, time 21.0 day
[15] = Clearance in human liver microsomes by LC-MS/MS analysis; type: ADME, Microsome

Sequence of Voltage-gated inwardly rectifying potassium channel KCNH2 (Q12809 whole entry, the tested form may be a part): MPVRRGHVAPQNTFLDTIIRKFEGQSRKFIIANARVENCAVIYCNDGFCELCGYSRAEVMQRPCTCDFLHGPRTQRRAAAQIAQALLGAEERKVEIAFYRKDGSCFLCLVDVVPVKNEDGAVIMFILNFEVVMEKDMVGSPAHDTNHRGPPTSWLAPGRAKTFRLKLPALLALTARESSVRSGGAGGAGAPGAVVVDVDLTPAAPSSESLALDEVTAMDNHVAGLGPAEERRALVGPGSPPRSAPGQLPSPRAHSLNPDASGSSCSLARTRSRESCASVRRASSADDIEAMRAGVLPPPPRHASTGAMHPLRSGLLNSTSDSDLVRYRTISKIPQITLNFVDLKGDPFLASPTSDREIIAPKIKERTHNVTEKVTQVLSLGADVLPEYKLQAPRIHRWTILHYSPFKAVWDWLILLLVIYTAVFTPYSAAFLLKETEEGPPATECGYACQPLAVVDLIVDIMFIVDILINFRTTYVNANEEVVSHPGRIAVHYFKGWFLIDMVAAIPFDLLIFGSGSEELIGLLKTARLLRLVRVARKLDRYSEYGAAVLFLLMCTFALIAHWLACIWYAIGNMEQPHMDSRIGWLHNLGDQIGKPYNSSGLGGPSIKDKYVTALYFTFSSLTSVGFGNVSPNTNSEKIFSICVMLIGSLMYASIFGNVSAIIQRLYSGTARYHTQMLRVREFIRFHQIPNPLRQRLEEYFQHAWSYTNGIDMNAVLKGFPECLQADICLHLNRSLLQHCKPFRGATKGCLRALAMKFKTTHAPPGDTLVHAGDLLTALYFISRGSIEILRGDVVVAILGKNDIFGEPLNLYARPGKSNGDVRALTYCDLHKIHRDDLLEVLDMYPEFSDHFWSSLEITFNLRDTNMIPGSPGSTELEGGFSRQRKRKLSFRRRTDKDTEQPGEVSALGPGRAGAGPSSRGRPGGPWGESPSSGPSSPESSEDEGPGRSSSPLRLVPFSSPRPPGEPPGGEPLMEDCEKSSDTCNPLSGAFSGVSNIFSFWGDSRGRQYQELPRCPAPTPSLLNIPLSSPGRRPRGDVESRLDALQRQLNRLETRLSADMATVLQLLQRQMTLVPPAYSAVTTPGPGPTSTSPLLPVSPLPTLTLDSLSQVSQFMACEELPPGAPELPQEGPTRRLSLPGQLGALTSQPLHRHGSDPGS

Row | SMILES | EC50 [1] [µM] | IC50 [2] [µM] | EC50 (RXR alpha/PPAR gamma) [µM] | Activity (Rattus norvegicus [3]) | solubility [4] [µg/mL] | Drug metabolism [5] | Activity (Mus musculus) | Activity (Rattus norvegicus [6]) | CLH [7] [h⁻¹] | Activity (Rattus norvegicus [8]) | Drug metabolism [9] | Emax [10] [%] | Emax [11] [%] | CLH [12] [h⁻¹] | logP [13] | Activity (Rattus norvegicus [14]) | CLH [15] [h⁻¹]
1 | CC#C[C@@H](CC(=O)O)c1ccc(OCc2ccc(CN3CCC4(C=Cc5ccccc54)CC3)cc2)cc1 [LY2881835] | > 10 | > 10 | > 10 | Dose-dependent effect | 7 (≈ 14.2 µM) | Metabolite_Detected | Active | Dose-dependent effect | 0.09 | Active | Metabolite_Detected | 4 | 7 | 0.131 | 4.9 | Active | 0.033
2 | CC#C[C@@H](CC(=O)O)c1ccc(OCc2ccc(CN3CCC4(CCc5ccccc54)CC3)s2)cc1 | > 10 | > 10 | > 10 | Dose-dependent effect | 6 (≈ 12 µM) | Metabolite_Detected | Active | Dose-dependent effect | 0.1 | Active | Metabolite_Detected | 4 | 15 | 0.288 | 5 | Active | 0.109
3 | CC#C[C@@H](CC(=O)O)c1ccc(OCc2ccc(CN3CCCc4cccc(OC)c43)s2)cc1 | > 10 | > 10 | > 10 | Dose-dependent effect | 35 (≈ 73.6 µM) | Metabolite_Detected | Active | Dose-dependent effect | < 0.05 | Active | Metabolite_Detected | 4 | 8 | 0.022 | 5.2 | Active | 0.0048
4 | CC#C[C@@H](CC(=O)O)c1ccc(OCc2ccc(CN3CCC4(C=Cc5ccccc54)CC3)s2)cc1 | – | – | – | – | – | – | – | – | – | – | Metabolite_Detected | – | – | – | – | – | –
